Source: ChEMBL document CHEMBL3596120, “Discovery of natural alkaloid bouchardatine as a novel inhibitor of adipogenesis/lipogenesis in 3T3-L1 adipocytes” (Bioorg Med Chem, 2015)
The source made the active and inactive calls.

Key:
3T3-L1 [1] = assay: Effect on in AMPKalpha protein expression in mouse 3T3L1 cells at 25 uM after 0.5 to 4 hrs by Western blot method; type: functional, cell-based
3T3-L1 [2] = assay: Inhibition of adipogenesis in mouse 3T3L1 cells assessed as reduction in triglyceride content at 0.2 mM by colorimetric assay; type: functional, cell-based
3T3-L1 [3] = assay: Increase in AMPKalpha Thr172 phosphorylation in mouse 3T3L1 cells at 0.2 mM after 9 days by Western blot method; type: cell-based
In short: (§1)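 Mouse 3T3-L1 cells taken through the differentiation protocol, with compound or DMSO vehicle given from day 0 and renewed at day 3. Cells lysed on ice for 0.5 h in RIPA with PMSF, Na3VO4, NaF and protease inhibitors, then centrifuged at 12,000g. Lysates run on 12% SDS-PAGE and transferred to PVDF. Blots probed overnight at 4 °C and detected with HRP secondary. Bands quantified by optical density against GAPDH. Three independent experiments.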

3T3-L1 [4] = assay: Activation of AMPK in mouse 3T3L1 cells assessed as increase in ACC Ser79 phosphorylation at 0.2 mM after 9 days by Western blot method; type: cell-based; in short: as §1
[5] = Reduction in SCD1 protein expression in mouse 3T3L1 cells at 0.2 mM after 3 days by Western blot method; type: functional, cell-based; details: 3T3-L1
In short: (§2)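 3T3-L1 preadipocytes grown in DMEM with 10% FBS at 37 °C under 5% CO2. Differentiation starts 2 days post-confluence (day 0) with IBMX, 100 ng/mL dexamethasone and insulin for 3 d, then insulin in 10% FBS/DMEM for 3 d, then basic medium for 3 d. Compound is added on day 0 and renewed at day 3. Vehicle control receives the same volume of DMSO.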

[6] = Reduction in SREBP-1c protein expression in mouse 3T3L1 cells at 0.2 mM after 3 days by Western blot method; type: functional, cell-based; details: 3T3-L1; in short: as §2
[7] = Reduction in PPARgamma protein expression in mouse 3T3L1 cells at 0.2 mM after 3 days by Western blot method; type: functional, cell-based; details: 3T3-L1; in short: as §2
[8] = Reduction in C/EBPalpha protein expression in mouse 3T3L1 cells at 0.2 mM after 3 days by Western blot method; type: functional, cell-based; details: 3T3-L1; in short: as §1
[9] = Reduction in FAS protein expression in mouse 3T3L1 cells at 0.2 mM after 3 days by Western blot method; type: functional, cell-based; details: 3T3-L1; in short: as §2

Measured: Activity

NC(=O)c1ncn([C@@H]2O[C@H](CO)[C@@H](O)[C@H]2O)c1N
inactive: 3T3-L1 [1]
active: 3T3-L1 [2] | 3T3-L1 [3] | 3T3-L1 [4] | [5] | [6] | [7] | [8] | [9]
